The source of these data is ChEMBL document CHEMBL2440036, “3-[2-(Aminomethyl)-5-[(pyridin-4-yl)carbamoyl]phenyl] benzoates as soft ROCK inhibitors” (Bioorg Med Chem Lett, 2013).

SMILES strings stand for the structures. Active and inactive are the calls of the source.

Data set [1] is described as follows: Half life in human plasma by LC-MS/MS analysis. In kind it is ADME, cell-free.
The nature of data set [2]: Stability of the compound in PBS buffer at pH 7.4. It counts as physicochemical.
The target in data set [3] is Rho-associated protein kinase 2 (Homo sapiens, UniProt O75116). Put plainly: Inhibition of ROCK2 (unknown origin) using long S6 kinase peptide as substrate by radiometric assay.
A short description of data set [4]: Inhibition of ROCK in rat A7r5 cells assessed as inhibition of MLC phosphorylation by direct ELISA. It counts as cell-based. (An ELISA detects its analyte on a solid surface through an enzyme-linked reagent.)
A short description of data set [5]: Apparent permeability of the compound at 10 uM after 5 hrs by PAMPA. It counts as ADME.
A short description of data set [6]: Drug degradation in human plasma after 60 mins by LC-MS/MS analysis. In kind it is ADME, cell-free. To be noted: read-out: Drug degradation.
Data set [7] can be described thus: Drug degradation in aqueous humor of New Zealand white rabbit assessed as specific hydrolytic activity at 20 uM after 4 hrs by LC-MS/MS analysis. It counts as ADME, tissue-based, Oryctolagus cuniculus, Aqueous humor of eyeball. The method in brief: (§1)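 Test compound was incubated with ocular tissues from ocular normotensive New Zealand White rabbits, and its degradation rate was followed. Specific hydrolytic activity (pmol min-1 mg-1) was calculated by normalizing the degradation rate to tissue weight. Aqueous humor half-life refers to undiluted aqueous humor.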

Data set [8] can be described thus: Drug degradation in conjunctiva of New Zealand white rabbit assessed as specific hydrolytic activity at 20 uM after 4 hrs by LC-MS/MS analysis. In kind it is ADME, tissue-based, Oryctolagus cuniculus. The method in brief: as §1
The nature of data set [9]: Half life in aqueous humor of New Zealand white rabbit assessed as specific hydrolytic activity at 20 uM by LC-MS/MS analysis. It counts as ADME, tissue-based, Oryctolagus cuniculus, Aqueous humor of eyeball. The method in brief:
as §1

Data set [10] is described as follows: Drug degradation in sclera of New Zealand white rabbit assessed as specific hydrolytic activity at 20 uM after 4 hrs by LC-MS/MS analysis. It counts as ADME, tissue-based, Oryctolagus cuniculus. Summed up: as §1
Data set [11] can be described thus: Drug degradation in vitreous humor of New Zealand white rabbit assessed as specific hydrolytic activity at 20 uM after 4 hrs by LC-MS/MS analysis. In kind it is ADME, tissue-based, Oryctolagus cuniculus. The method in brief:
as §1

For data set [12], the species on record is Oryctolagus cuniculus. As to the kind of experiment: Toxicity in New Zealand white rabbit assessed as hyperemia. It counts as organism-based. To be noted: in vivo.
For data set [13], the system named is Oryctolagus cuniculus. As to the kind of experiment: Reduction of IOP in New Zealand white rabbit eye administered topically after 3 hrs relative to baseline. It counts as functional. Set-up: scale not given: the % may be the effect or the level left.
Data set [14] can be described thus: Drug degradation in cornea of New Zealand white rabbit assessed as specific hydrolytic activity at 20 uM after 4 hrs by LC-MS/MS analysis. It counts as ADME, tissue-based, Oryctolagus cuniculus. Summed up:
as §1

Data set [15] deals with Oryctolagus cuniculus. As to the kind of experiment: Reduction of IOP in New Zealand white rabbit eye administered topically after 6 hrs relative to vehicle-treated control. In kind it is functional.

Rho-associated protein kinase 2, sequence (O75116 whole entry): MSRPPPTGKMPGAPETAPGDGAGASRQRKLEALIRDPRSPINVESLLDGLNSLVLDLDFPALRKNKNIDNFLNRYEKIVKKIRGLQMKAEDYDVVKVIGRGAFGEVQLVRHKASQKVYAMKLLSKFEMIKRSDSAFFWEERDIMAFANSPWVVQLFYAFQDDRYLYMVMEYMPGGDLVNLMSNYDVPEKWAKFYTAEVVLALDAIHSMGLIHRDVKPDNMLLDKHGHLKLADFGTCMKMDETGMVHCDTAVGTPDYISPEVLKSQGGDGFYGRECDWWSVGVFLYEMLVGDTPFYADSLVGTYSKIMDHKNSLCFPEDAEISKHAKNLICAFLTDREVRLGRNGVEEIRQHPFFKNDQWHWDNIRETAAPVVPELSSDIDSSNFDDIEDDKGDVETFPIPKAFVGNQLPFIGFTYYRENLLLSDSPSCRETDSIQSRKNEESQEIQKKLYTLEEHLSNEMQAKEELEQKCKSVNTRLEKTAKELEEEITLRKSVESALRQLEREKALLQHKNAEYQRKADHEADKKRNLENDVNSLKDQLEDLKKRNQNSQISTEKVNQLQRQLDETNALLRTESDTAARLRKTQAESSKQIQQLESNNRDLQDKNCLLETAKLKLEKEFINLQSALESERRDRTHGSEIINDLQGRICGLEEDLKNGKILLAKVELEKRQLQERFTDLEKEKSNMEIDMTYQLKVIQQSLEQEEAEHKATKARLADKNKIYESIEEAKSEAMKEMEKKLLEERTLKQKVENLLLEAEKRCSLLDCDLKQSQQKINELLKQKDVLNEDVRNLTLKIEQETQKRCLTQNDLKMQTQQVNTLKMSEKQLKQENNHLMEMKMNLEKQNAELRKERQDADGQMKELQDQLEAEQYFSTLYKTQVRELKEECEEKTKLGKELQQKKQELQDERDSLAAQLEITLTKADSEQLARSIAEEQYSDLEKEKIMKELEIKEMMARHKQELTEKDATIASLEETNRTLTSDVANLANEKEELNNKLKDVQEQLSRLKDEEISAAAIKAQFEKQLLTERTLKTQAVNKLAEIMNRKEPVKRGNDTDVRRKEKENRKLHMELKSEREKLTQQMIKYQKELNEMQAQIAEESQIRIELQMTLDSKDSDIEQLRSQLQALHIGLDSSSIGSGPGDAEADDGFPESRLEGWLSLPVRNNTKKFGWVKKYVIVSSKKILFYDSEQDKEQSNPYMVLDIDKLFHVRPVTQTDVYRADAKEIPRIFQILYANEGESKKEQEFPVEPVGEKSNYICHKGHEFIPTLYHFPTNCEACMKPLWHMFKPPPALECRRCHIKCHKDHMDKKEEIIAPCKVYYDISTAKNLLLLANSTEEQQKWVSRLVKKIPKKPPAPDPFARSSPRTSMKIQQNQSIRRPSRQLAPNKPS

One may read the half-life as the time needed for the level to fall by half in the phase considered. One may read the IC50 as the point on the concentration scale where inhibition reaches its midpoint. Compound `CC(C)OCCOC(=O)c1cccc(-c2cc(C(=O)Nc3ccncc3F)ccc2CN)c1` registered a half-life in data set [1] of 6 min. The Stability entry in data set [2] is on record as “Stable”. This compound also displayed a 50% inhibitory concentration (IC50) in data set [3] of 37 nM.

Regarding `NCc1ccc(C(=O)Nc2ccncc2F)cc1-c1cccc(C(=O)OCC2CCCCO2)c1` (stereo not given), in data set [1], the half-life is 7 min. Also, the Stability entry in data set [2] was “Stable”. This compound also had a half-maximal inhibitory concentration (IC50) in data set [3] of 12 nM.

In [3], `COC(=O)c1ccc(-c2cc(C(=O)Nc3ccncc3)ccc2CN)cc1` showed an IC50 of 102 nM.

A word on the EC50: it is the concentration at which the effect is half-maximal. With `NCc1ccc(C(=O)Nc2ccncc2F)cc1-c1cccc(C(=O)OCC2CCCC2)c1`, the EC50 in data set [4] was 52 nM. In data set [1], the half-life was 17 min. The Stability result in [2] is given as “Stable”. The IC50 in data set [3] came out at 13 nM.

In turn, `NCc1ccc(C(=O)Nc2ccncc2F)cc1-c1cccc(C(=O)OC2CCCOC2)c1` (stereo not given) displayed a half-life in data set [1] of 18 min. In [2], the Stability result is given as “Stable”. For the same compound, the IC50 in [3] worked out at 8.7 nM.

One may read the Papp as the rate of passage across a membrane or cell layer, normalised by area and donor concentration. Consider `NCc1ccc(C(=O)Nc2ccncc2F)cc1-c1cccc(C(=O)O)c1`, for which the apparent permeability (Papp) at 5 h, 10 µM in data set [5] was < 0.01 ×10⁻⁶ cm/s. Also, in data set [6], the metabolised at 1 h is < 5%. Besides, the half-maximal effective concentration (EC50) in data set [4] was > 1000 nM. Further, in data set [1], the half-life was > 120 min. For the same compound, the IC50 in data set [3] was determined as 55 nM.

Regarding `COC(=O)c1cccc(-c2cc(C(=O)Nc3ccncc3F)ccc2CN)c1`, the EC50 in data set [4] came to 130 nM. In addition, in [1], the half-life was found to be 65 min. Besides, in data set [2], the Stability result is on record as “Stable”. In data set [3], this compound yielded an IC50 of 7.8 nM.

As to `NCc1ccc(C(=O)Nc2ccncc2F)cc1-c1cccc(C(=O)OCC2CCCO2)c1` (stereo not given), the Drug degradation was determined as 0.12 pmol/min/mg in data set [7]; 1.52 pmol/min/mg in [8]; 1 pmol/min/mg in data set [10]; 0.22 pmol/min/mg in data set [11]; 2.71 pmol/min/mg in data set [14]. The half-life at 20 µM in data set [9] is 116 min. Further, in data set [4], the concentration for a half-maximal effect (EC50) was 16 nM. The Activity entry in [12] was “Non-toxic”; in [13] it was 28.7%; in [15] (record 2), 0.5%. For the same compound, the half-life in data set [1] was < 5 min. In addition, the Stability entry in [2] was “Stable”. For the same compound, the concentration for half-maximal inhibition (IC50) in data set [3] turned out to be 2.5 nM. For the same compound, the outcome in data set [15] was Active.

Compound `NCc1ccc(C(=O)Nc2ccncc2)cc1-c1cccc(C(=O)OCc2ccccc2)c1` yielded a half-life in data set [1] of 64 min. The Stability entry in data set [2] was “Stable”. In data set [3], this compound returned an IC50 of 45 nM.

On to `CCCCCCOC(=O)c1cccc(-c2cc(C(=O)Nc3ccncc3)ccc2CN)c1`, for which the half-life in data set [1] is 50 min. Also, the Stability entry in [2] is recorded as “Stable”. Also, in data set [3], 22 nM corresponded to half-maximal inhibition (IC50).

The compound `CCCCCOC(=O)c1cccc(-c2cc(C(=O)Nc3ccncc3)ccc2CN)c1` gave a half-life in data set [1] of 58 min. Moreover, the Stability entry in [2] is on record as “Stable”. In data set [3], this compound yielded a half-inhibitory concentration (IC50) of 4.9 nM.

`COCCCOC(=O)c1cccc(-c2cc(C(=O)Nc3ccncc3)ccc2CN)c1`: in data set [4], the concentration giving a half-maximal response (EC50) is 28 nM. In data set [1], the half-life worked out at 26 min. The Stability entry in [2] is “Stable”. This compound came in with a concentration for half-maximal inhibition (IC50) in data set [3] of 1.5 nM.

For the compound `NCc1ccc(C(=O)Nc2ccncc2)cc1-c1cccc(C(=O)OCC2CCCCC2)c1`, the half-life in data set [1] is 99 min. Moreover, the Stability entry in data set [2] was “Stable”. The same compound gave an IC50 in [3] of 48 nM.

Turning to `COCCOC(=O)c1cccc(-c2cc(C(=O)Nc3ccncc3)ccc2CN)c1`, the EC50 in [4] is 170 nM. Also, in data set [1], the half-life stood at 12 min. Besides, the Stability result in data set [2] is reported as “Stable”. The same compound displayed a half-inhibitory concentration (IC50) in data set [3] of 3.6 nM.

In turn, `NCc1ccc(C(=O)Nc2ccncc2F)cc1-c1cccc(C(=O)OCCO)c1` had a half-life in [1] of 81 min. Moreover, in [2], the Stability entry is “Stable”. Further, in data set [3], the 50% inhibitory concentration (IC50) amounted to 1.4 nM.

Regarding `CCCOC(=O)c1cccc(-c2cc(C(=O)Nc3ccncc3F)ccc2CN)c1`, the half-life in [1] turned out to be 19 min. The Stability entry in data set [2] was “Stable”. For the same compound, in data set [3], the half-maximal inhibitory concentration (IC50) turned out to be 5.1 nM.

On to `NCc1ccc(C(=O)Nc2ccncc2F)cc1-c1cccc(C(=O)OCC2CC2)c1`, for which, in data set [1], the half-life was 18 min. Also, in [2], the Stability result is given as “Stable”. The midpoint of inhibition in [3], the IC50, lay at 2.7 nM.

Regarding `CCCOC(=O)c1cccc(-c2cc(C(=O)Nc3ccncc3)ccc2CN)c1`, in data set [4], the EC50 came out at 9.1 nM. In data set [1], this compound gave a half-life of 18 min. Also, the Stability result in data set [2] was “Stable”. The compound also had a concentration for half-maximal inhibition (IC50) in data set [3] of 1.4 nM.

As to `C[C@@H](N)[C@H]1CC[C@H](C(=O)Nc2ccncc2)CC1` [Y-27632], in [6], the metabolised at 1 h was < 5%. In addition, the 50% effective concentration (EC50) in data set [4] was 200 nM. Also, the half-life in data set [1] was > 120 min.

In the case of `CC(N)c1ccc(C(=O)Nc2ccncc2)cc1-c1ccc(F)cc1` (stereo not given), the metabolised at 1 h in data set [6] is < 5%. Further, in data set [4], the EC50 came to 6.1 nM. Moreover, the half-life in data set [1] is > 120 min. In data set [3], this compound yielded an IC50 of 1.2 nM.

As to `CCCCOC(=O)c1cccc(-c2cc(C(=O)Nc3ccncc3)ccc2CN)c1`, in data set [1], the half-life was determined as 22 min. The Stability result in [2] is “Stable”. The compound further gave a 50% inhibitory concentration (IC50) in data set [3] of 5.5 nM.

In the case of `NCc1ccc(C(=O)Nc2ccncc2)cc1-c1cccc(C(=O)OC2CCCCC2)c1`, the half-life in data set [1] was > 120 min. Besides, the Stability result in [2] was “Unstable”. Also, the concentration for half-maximal inhibition (IC50) in data set [3] came to 20 nM.

Turning to `COC(=O)c1cccc(-c2cc(C(=O)Nc3ccncc3)ccc2CN)c1`, the EC50 in data set [4] came out at 8 nM. In [1], the half-life was 91 min. The Stability result in data set [2] is on record as “Stable”. For the same compound, the IC50 in [3] came to 2.9 nM.

In [1], `CCOC(=O)c1cccc(-c2cc(C(=O)Nc3ccncc3)ccc2CN)c1` returned a half-life of 41 min. For the same compound, the Stability entry in [2] was “Stable”. Moreover, the 50% inhibitory concentration (IC50) in data set [3] is < 1 nM.

In the case of `NCc1ccc(C(=O)Nc2ccncc2F)cc1-c1cccc(C(=O)OCC2CCC2)c1`, the half-life in data set [1] turned out to be 13 min. In data set [2], the Stability result is listed as “Stable”. This compound returned an IC50 in data set [3] of 4.3 nM.

Consider `NCc1ccc(C(=O)Nc2ccncc2F)cc1-c1cccc(C(=O)Oc2ccccc2)c1`, for which, in [1], the half-life was found to be 7 min. The Stability entry in [2] is given as “Stable”. Besides, in data set [3], the 50% inhibitory concentration (IC50) turned out to be 6.2 nM.

As for `NCc1ccc(C(=O)Nc2ccncc2)cc1-c1cccc(C(=O)O)c1`, the Papp at 5 h, 10 µM in [5] was < 0.01 ×10⁻⁶ cm/s. For the same compound, the metabolised at 1 h in data set [6] is < 5%. Moreover, the EC50 in [4] was > 1000 nM. For the same compound, the half-life in [1] was > 120 min. For the same compound, in data set [3], the IC50 came out at 167 nM.

As for `NCc1ccc(C(=O)Nc2ccncc2)cc1-c1cccc(C(=O)OCC2CCCC2)c1`, the half-maximal effective concentration (EC50) in data set [4] was found to be 70 nM. In addition, the half-life in data set [1] stood at 31 min. Moreover, the Stability entry in [2] is recorded as “Stable”. In [3], this compound registered an IC50 of 5 nM.
